Laboratory results as given in ChEMBL document CHEMBL2417401, “Evaluation of steroidal amines as lipid raft modulators and potential anti-influenza agents” (Bioorg Med Chem Lett, 2013).

Tests used:
Influenza A virus [1] = test: Antiviral activity against Influenza A/PR8/34 (H1N1) virus infected in MDCK2 cells assessed as inhibition of virus budding by ELISA relative to control; format: functional, A/Puerto Rico/8/1934(H1N1), MDCK-II
Summary of the method: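 Infected MDCKII cells biotinylated 6 h post-infection; excess biotin quenched, and virus budded over the next hour harvested. Biotinylated particles captured on streptavidin-coated plates and detected by ELISA. Result relative to DMSO solvent control (100%).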

[2] = Therapeutic index, ratio of MTD for MDCK2 cells to IC50 for Influenza A/PR8/34 (H1N1) virus; format: cell-based; settings: dog, read-out: TI
Summary of the method: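 TI = MTC/IC50. IC50 comes from a focus reduction cell ELISA (anti-NP antibody HB65) in MDCKII cells, which were pre-incubated 5 min with serially diluted compound and then infected with serially diluted A/PR8/34. IC50 was obtained by regression where a dose-effect relation was seen; assays were run at least twice.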

Influenza A virus [3] = test: Antiviral activity against Influenza A/PR8/34 (H1N1) virus infected in MDCK2 cells assessed as inactivation of virus by virucidal assay relative to control; format: functional, A/Puerto Rico/8/1934(H1N1), MDCK-II; parameters: concentration or dose not given beside the values
Summary of the method: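 Influenza A/PR8/34 (H1N1) incubated with compound for 30 min, then titrated by focus reduction assay (cell ELISA in MDCKII cells with anti-nucleoprotein antibody HB65). Activity expressed relative to DMSO solvent control set at 100%.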

Influenza A virus [4] = test: Antiviral activity against Influenza A/PR8/34 (H1N1) virus infected in MDCK2 cells assessed as inhibition of virus reproduction by ELISA; format: functional, organism-based; settings: A/Puerto Rico/8/1934(H1N1), MDCK-II
Influenza A virus [5] = test: Antiviral activity against Influenza A/PR8/34 (H1N1) virus infected in MDCK2 cells assessed as raft modulation using N-terminally sterol-linked peptide as tracer relative to control; format: functional, A/Puerto Rico/8/1934(H1N1), MDCK-II; parameters: concentration or dose not given beside the values
Summary of the method: (§1)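 Raft liposomes (mol %: cholesterol 35, sphingomyelin 10.5, ganglioside M1 3.5, phosphatidylcholine 25.5, phosphatidylserine 25.5). Tracer is perylene or an N-terminally sterol-linked peptide inserted in the outer leaflet. Liposome/buffer partitioning is read by fluorescence; P is approximated as the membrane/aqueous tracer ratio. Disrafting % = 100×{1−P_steroid/P_DMSO}; augmentation % = −100×{1−P_DMSO/P_steroid}.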

Influenza A virus [6] = test: Antiviral activity against Influenza A/PR8/34 (H1N1) virus infected in MDCK2 cells assessed as raft modulation using perylene as tracer relative to control; format: functional, A/Puerto Rico/8/1934(H1N1), MDCK-II; parameters: concentration or dose not given beside the values; summary of the method: as §1
[7] = Cytotoxicity against MDCK2 cells assessed as maximum tolerated concentration by lactate dehydrogenase release assay; format: cell-based, Canis lupus familiaris, MDCK-II; settings: dog, read-out: MTD
Summary of the method: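 Maximum tolerated concentration in MDCKII cells from LDH release, determined under focus reduction assay conditions.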

Compound | inhibition (INH) (Influenza A virus [1]) [%] | selectivity ratio [2] | Activity (Influenza A virus [3]) [%] | IC50 (Influenza A virus [4]) [µM] | IC90 (Influenza A virus [4]) [µM] | Activity (Influenza A virus [5]) [%] | Activity (Influenza A virus [6]) [%] | MNTC [7] [µM]
CC(C)CCC[C@@H](C)[C@H]1CC[C@H]2[C@@H]3CC[C@H]4C[C@@H](CN)CC[C@]4(C)[C@H]3CC[C@]12C | 30.7 | 9.4 | 90.3 | 4 | 11.6 | -39.3 | -66.6 | 37.5
CC(C)CCC[C@@H](C)[C@H]1CC[C@H]2[C@@H]3CC[C@@]4(O)[C@H](O)C(=O)CC[C@]4(C)[C@H]3CC[C@]12C |  |  |  | 16 |  |  |  | 
CC(C)CCCC(C)C1CCC2C3CCC4CC(N)CCC4(C)C3CCC12C (centres undefined) | 51.8 | 8.8 | 47.8 | 1.7 | 9 | -7.1 | -42.4 | 15
CC(C)CCC[C@@H](C)[C@H]1CC[C@H]2[C@@H]3CC[C@H]4C[C@@H](CCN)CC[C@]4(C)[C@H]3CC[C@]12C | 65 | 23.8 | 132 | 2.1 | 13.4 | 31.2 | -38.2 | 50
CC(C)CCC[C@@H](C)[C@H]1CC[C@H]2[C@@H]3CC[C@H]4C[C@](O)(CN)CC[C@]4(C)[C@H]3CC[C@]12C | 41 | 10.9 | 64.2 | 2.3 | 21.5 | 15.6 | -41.5 | 25
CN[C@H]1CC[C@@]2(C)[C@@H](CC[C@@H]3[C@@H]2CC[C@]2(C)[C@@H]([C@H](C)CCCC(C)C)CC[C@@H]32)C1 | 33.8 | 7.6 | 0 | 3.3 | 17.5 | -7 | -50.5 | 25
CC(C)CCC[C@@H](C)[C@H]1CC[C@H]2[C@@H]3CC[C@H]4NCCC[C@]4(C)[C@H]3CC[C@]12C | 20.4 | 2.5 | 0 | 5.9 |  | 36.1 | 2.8 | 15
CC(C)CCC[C@@H](C)[C@H]1CC[C@H]2[C@@H]3CC[C@H]4C[C@H](N)CC[C@]4(C)[C@H]3CC[C@]12C | 79.9 | 7.9 | 28.5 | 1.9 | ≥ 15 | 56.3 | -72.8 | 15
CC(C)CCC[C@@H](C)[C@H]1CC[C@H]2[C@@H]3CC[C@H]4C[C@@H](N(C)C)CC[C@]4(C)[C@H]3CC[C@]12C | 42.8 | 4.1 | 0 | 3.7 | ≥ 15 | 15.6 | 15.5 | 15
CC(C)CCC[C@@H](C)[C@H]1CC[C@H]2[C@@H]3CC[C@H]4C[C@H](CN)CC[C@]4(C)[C@H]3CC[C@]12C | 12.7 | 10.1 | 50.9 | 3.7 | 7.7 | -39.6 | -60.3 | 37.5
CC(C)CCC[C@@H](C)[C@H]1CC[C@H]2[C@@H]3CC[C@H]4C[C@H](O)[C@@H](N)C[C@]4(C)[C@H]3CC[C@]12C | 53 | 16 | 75.5 | 4.7 | 62 | 32.3 | 26.5 | 75
CC(C)CCC[C@@H](C)[C@H]1CC[C@H]2[C@@H]3CC[C@H]4CCNCC[C@]4(C)[C@H]3CC[C@]12C | 61.8 | 3.8 | 44.1 | 3.3 | 9.7 |  |  | 12.5
CC(C)CCC[C@@H](C)[C@H]1CC[C@H]2[C@@H]3CC[C@@]4(O)[C@H](O)[C@@H](O)CC[C@]4(C)[C@H]3CC[C@]12C | 39.4 | 0.9 | 76.7 | 16.1 |  | -36.5 | -65.2 | 15
CC(C)CCC[C@@H](C)[C@H]1CC[C@H]2[C@@H]3CC=C4C[C@@H](N)CC[C@]4(C)[C@H]3CC[C@]12C | 50.9 | 2.9 | 63.4 | 8.6 | 11.4 | 78.8 | 83.2 | 25
CC(C)CCC[C@@H](C)[C@H]1CC[C@H]2[C@@H]3CC[C@H]4C[C@@H]([N+](C)(C)C)CC[C@]4(C)[C@H]3CC[C@]12C.[I-] | 94.4 | 3.6 | 16 | 3.5 | ≥ 12.5 | 83.5 | 90.3 | 12.5
